Measured values as given in ChEMBL document CHEMBL2062435, “Synthesis and in vitro antibacterial activity of gemifloxacin derivatives containing a substituted benzyloxime moiety” (2012).

Columns and labels:
Assay type in all cases: functional
Staphylococcus aureus [1] = assay: Antimicrobial activity against Staphylococcus aureus ATCC […] after 18-24 hrs by two-fold serial dilution method
Method in brief: (§1)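 Agar-medium twofold serial dilution against Gram-positive and Gram-negative strains; MIC taken as the lowest compound concentration giving complete inhibition of bacterial growth after incubation at 35 °C for 18-24 h.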

Staphylococcus aureus [2] = assay: Antimicrobial activity against extended spectrum beta-lactamases-producing methicillin-resistant Staphylococcus aureus 10-11 after 18-24 hrs by two-fold serial dilution method
Method in brief: (§2)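 Agar twofold serial dilution MIC against clinical isolates. MIC was taken as the lowest concentration giving complete inhibition of bacterial growth after incubation at 35 °C for 18-24 h.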

Staphylococcus aureus [3] = assay: Antimicrobial activity against extended spectrum beta-lactamases-producing methicillin-resistant Staphylococcus aureus 10-15 after 18-24 hrs by two-fold serial dilution method; method in brief: as §2
Staphylococcus aureus [4] = assay: Antimicrobial activity against extended spectrum beta-lactamases-producing methicillin-sensitive Staphylococcus aureus 10-13 after 18-24 hrs by two-fold serial dilution method; method in brief: as §1
Staphylococcus aureus [5] = assay: Antimicrobial activity against extended spectrum beta-lactamases-producing methicillin-sensitive Staphylococcus aureus 10-14 after 18-24 hrs by two-fold serial dilution method; method in brief: as §1
[6] = system: Staphylococcus epidermidis; assay: Antimicrobial activity against extended spectrum beta-lactamases-producing methicillin-resistant Staphylococcus epidermidis 10-10 after 18-24 hrs by two-fold serial dilution method; method in brief: as §2
[7] = system: Staphylococcus epidermidis; assay: Antimicrobial activity against extended spectrum beta-lactamases-producing methicillin-resistant Staphylococcus epidermidis 10-13 after 18-24 hrs by two-fold serial dilution method; method in brief: as §2
[8] = system: Staphylococcus epidermidis; assay: Antimicrobial activity against extended spectrum beta-lactamases-producing methicillin-sensitive Staphylococcus epidermidis 10-11 after 18-24 hrs by two-fold serial dilution method; method in brief: as §1
[9] = system: Staphylococcus epidermidis; assay: Antimicrobial activity against extended spectrum beta-lactamases-producing methicillin-sensitive Staphylococcus epidermidis 10-13 after 18-24 hrs by two-fold serial dilution method; method in brief: as §1
[10] = system: Staphylococcus epidermidis; assay: Antimicrobial activity against extended spectrum beta-lactamases-producing methicillin-sensitive Staphylococcus epidermidis 10-15 after 18-24 hrs by two-fold serial dilution method; method in brief: as §1
Enterococcus faecalis [11] = assay: Antimicrobial activity against Enterococcus faecalis 10-5 after 18-24 hrs by two-fold serial dilution method; method in brief: as §1
Enterococcus faecalis [12] = assay: Antimicrobial activity against Enterococcus faecalis 10-6 after 18-24 hrs by two-fold serial dilution method; method in brief: as §1
Enterococcus faecalis [13] = assay: Antimicrobial activity against Enterococcus faecalis 10-7 after 18-24 hrs by two-fold serial dilution method; method in brief: as §1
Enterococcus faecium [14] = assay: Antimicrobial activity against Enterococcus faecium 10-5 after 18-24 hrs by two-fold serial dilution method; method in brief: as §1
Enterococcus faecium [15] = assay: Antimicrobial activity against Enterococcus faecium 10-9 after 18-24 hrs by two-fold serial dilution method; method in brief: as §1
Streptococcus pneumoniae [16] = assay: Antimicrobial activity against extended spectrum beta-lactamases-producing Streptococcus pneumoniae 10-1 after 18-24 hrs by two-fold serial dilution method; method in brief: as §1
Streptococcus pneumoniae [17] = assay: Antimicrobial activity against extended spectrum beta-lactamases-producing Streptococcus pneumoniae 10-4 after 18-24 hrs by two-fold serial dilution method; method in brief: as §1
Escherichia coli [18] = assay: Antimicrobial activity against Escherichia coli ATCC 25922 after 18-24 hrs by two-fold serial dilution method; method in brief: as §1
Escherichia coli [19] = assay: Antimicrobial activity against Escherichia coli 10-1 after 18-24 hrs by two-fold serial dilution method; method in brief: as §1
Escherichia coli [20] = assay: Antimicrobial activity against Escherichia coli 10-2 after 18-24 hrs by two-fold serial dilution method; method in brief: as §1
Escherichia coli [21] = assay: Antimicrobial activity against extended spectrum beta-lactamases-producing Escherichia coli 10-2 after 18-24 hrs by two-fold serial dilution method; method in brief: as §1
Escherichia coli [22] = assay: Antimicrobial activity against Escherichia coli 10-3 after 18-24 hrs by two-fold serial dilution method; method in brief: as §1
Escherichia coli [23] = assay: Antimicrobial activity against extended spectrum beta-lactamases-producing Escherichia coli 10-3 after 18-24 hrs by two-fold serial dilution method; method in brief: as §1
Escherichia coli [24] = assay: Antimicrobial activity against extended spectrum beta-lactamases-producing Escherichia coli 10-4 after 18-24 hrs by two-fold serial dilution method; method in brief: as §1
Klebsiella pneumoniae [25] = assay: Antimicrobial activity against extended spectrum beta-lactamases-producing Klebsiella pneumoniae 10-1 after 18-24 hrs by two-fold serial dilution method; method in brief: as §1
Klebsiella pneumoniae [26] = assay: Antimicrobial activity against Klebsiella pneumoniae 10-2 after 18-24 hrs by two-fold serial dilution method; method in brief: as §1
Klebsiella pneumoniae [27] = assay: Antimicrobial activity against extended spectrum beta-lactamases-producing Klebsiella pneumoniae 10-2 after 18-24 hrs by two-fold serial dilution method; method in brief: as §1
Klebsiella pneumoniae [28] = assay: Antimicrobial activity against Klebsiella pneumoniae 10-3 after 18-24 hrs by two-fold serial dilution method; method in brief: as §1
Klebsiella pneumoniae [29] = assay: Antimicrobial activity against extended spectrum beta-lactamases-producing Klebsiella pneumoniae 10-3 after 18-24 hrs by two-fold serial dilution method; method in brief: as §1
Klebsiella pneumoniae [30] = assay: Antimicrobial activity against Klebsiella pneumoniae 10-4 after 18-24 hrs by two-fold serial dilution method; method in brief: as §1
Pseudomonas aeruginosa [31] = assay: Antimicrobial activity against Pseudomonas aeruginosa 10-12 after 18-24 hrs by two-fold serial dilution method; method in brief: as §1
Pseudomonas aeruginosa [32] = assay: Antimicrobial activity against extended spectrum beta-lactamases-producing Pseudomonas aeruginosa 10-5 after 18-24 hrs by two-fold serial dilution method; method in brief: as §1
Pseudomonas aeruginosa [33] = assay: Antimicrobial activity against extended spectrum beta-lactamases-producing Pseudomonas aeruginosa 10-9 after 18-24 hrs by two-fold serial dilution method; method in brief: as §1
Pseudomonas aeruginosa [34] = assay: Antimicrobial activity against extended spectrum beta-lactamases-producing Pseudomonas aeruginosa 10-15 after 18-24 hrs by two-fold serial dilution method; method in brief: as §1
Pseudomonas aeruginosa [35] = assay: Antimicrobial activity against extended spectrum beta-lactamases-producing Pseudomonas aeruginosa 10-18 after 18-24 hrs by two-fold serial dilution method; method in brief: as §1
Pseudomonas aeruginosa [36] = assay: Antimicrobial activity against extended spectrum beta-lactamases-producing Pseudomonas aeruginosa 10-20 after 18-24 hrs by two-fold serial dilution method; method in brief: as §1

SMILES | MIC (Staphylococcus aureus [1]) [µg/mL] | MIC (Staphylococcus aureus [2]) [µg/mL] | MIC (Staphylococcus aureus [3]) [µg/mL] | MIC (Staphylococcus aureus [4]) [µg/mL] | MIC (Staphylococcus aureus [5]) [µg/mL] | MIC [6] [µg/mL] | MIC [7] [µg/mL] | MIC [8] [µg/mL] | MIC [9] [µg/mL] | MIC [10] [µg/mL] | MIC (Enterococcus faecalis [11]) [µg/mL] | MIC (Enterococcus faecalis [12]) [µg/mL] | MIC (Enterococcus faecalis [13]) [µg/mL] | MIC (Enterococcus faecium [14]) [µg/mL] | MIC (Enterococcus faecium [15]) [µg/mL] | MIC (Streptococcus pneumoniae [16]) [µg/mL] | MIC (Streptococcus pneumoniae [17]) [µg/mL] | MIC (Escherichia coli [18]) [µg/mL] | MIC (Escherichia coli [19]) [µg/mL] | MIC (Escherichia coli [20]) [µg/mL] | also measured
COc1ccc(CO/N=C2\CN(c3nc4c(cc3F)c(=O)c(C(=O)O)cn4C3CC3)CC2CN)c(OC)c1.CS(=O)(=O)O (racemic) | 0.06 | 1 | 0.25 | 1 | 0.06 | 2 | 0.5 | 4 | 1 | 4 | 0.5 | 4 | 2 | 8 | 8 | 1 | 4 | 0.125 | > 128 | 8 | MIC (Escherichia coli [21]): > 128 µg/mL; MIC (Escherichia coli [22]): 16 µg/mL; MIC (Escherichia coli [23]): 32 µg/mL; MIC (Escherichia coli [24]): 0.25 µg/mL; MIC (Klebsiella pneumoniae [25]): > 128 µg/mL; MIC (Klebsiella pneumoniae [26]): > 128 µg/mL; MIC (Klebsiella pneumoniae [27]): > 128 µg/mL; MIC (Klebsiella pneumoniae [28]): 8 µg/mL; MIC (Klebsiella pneumoniae [29]): > 128 µg/mL; MIC (Klebsiella pneumoniae [30]): > 128 µg/mL; MIC (Pseudomonas aeruginosa [31]): 0.06 µg/mL; MIC (Pseudomonas aeruginosa [32]): 4 µg/mL; MIC (Pseudomonas aeruginosa [33]): 8 µg/mL; MIC (Pseudomonas aeruginosa [34]): 8 µg/mL; MIC (Pseudomonas aeruginosa [35]): 16 µg/mL; MIC (Pseudomonas aeruginosa [36]): 0.25 µg/mL
COc1ccc(CO/N=C2\CN(c3nc4c(cc3F)c(=O)c(C(=O)O)cn4C3CC3)CC2CN)c(Cl)c1OC.CS(=O)(=O)O (racemic) | 0.008 | 1 | 0.25 | 0.015 | 0.015 | 0.5 | 0.5 | 0.25 | 0.03 | 1 | 0.25 | 4 | 2 | 4 | 4 | 0.5 | 0.06 | 0.25 | > 128 | 32 | MIC (Escherichia coli [21]): > 128 µg/mL; MIC (Escherichia coli [22]): 16 µg/mL; MIC (Escherichia coli [23]): > 128 µg/mL; MIC (Escherichia coli [24]): 4 µg/mL; MIC (Klebsiella pneumoniae [25]): > 128 µg/mL; MIC (Klebsiella pneumoniae [26]): > 128 µg/mL; MIC (Klebsiella pneumoniae [27]): > 128 µg/mL; MIC (Klebsiella pneumoniae [28]): 8 µg/mL; MIC (Klebsiella pneumoniae [29]): > 128 µg/mL; MIC (Klebsiella pneumoniae [30]): > 128 µg/mL; MIC (Pseudomonas aeruginosa [31]): 16 µg/mL; MIC (Pseudomonas aeruginosa [32]): 16 µg/mL; MIC (Pseudomonas aeruginosa [33]): 8 µg/mL; MIC (Pseudomonas aeruginosa [34]): 32 µg/mL; MIC (Pseudomonas aeruginosa [35]): 16 µg/mL; MIC (Pseudomonas aeruginosa [36]): 16 µg/mL
CS(=O)(=O)O.NCC1CN(c2nc3c(cc2F)c(=O)c(C(=O)O)cn3C2CC2)C/C1=N\OCc1ccccc1 (racemic) | < 0.008 | 4 | 0.5 | 0.015 | 0.03 | 1 | 1 | 1 | 0.06 | 8 | 1 | 4 | 2 | 4 | 8 | 0.25 | 0.06 | 0.03 | 16 | 4 | MIC (Escherichia coli [21]): 32 µg/mL; MIC (Escherichia coli [22]): 8 µg/mL; MIC (Escherichia coli [23]): 32 µg/mL; MIC (Escherichia coli [24]): 4 µg/mL; MIC (Klebsiella pneumoniae [25]): 32 µg/mL; MIC (Klebsiella pneumoniae [26]): 32 µg/mL; MIC (Klebsiella pneumoniae [27]): 64 µg/mL; MIC (Klebsiella pneumoniae [28]): 2 µg/mL; MIC (Klebsiella pneumoniae [29]): 32 µg/mL; MIC (Klebsiella pneumoniae [30]): 128 µg/mL; MIC (Pseudomonas aeruginosa [31]): 4 µg/mL; MIC (Pseudomonas aeruginosa [32]): 8 µg/mL; MIC (Pseudomonas aeruginosa [33]): 2 µg/mL; MIC (Pseudomonas aeruginosa [34]): 4 µg/mL; MIC (Pseudomonas aeruginosa [35]): 1 µg/mL; MIC (Pseudomonas aeruginosa [36]): 2 µg/mL
COc1ccc(CO/N=C2\CN(c3nc4c(cc3F)c(=O)c(C(=O)O)cn4C3CC3)CC2CN)cc1OC.CS(=O)(=O)O (racemic) | 0.03 | 0.5 | 0.125 | 0.5 | 0.06 | 0.5 | 0.25 | 2 | 0.5 | 4 | 0.5 | 2 | 1 | 4 | 4 | 0.5 | 4 | 0.06 | 16 | 8 | MIC (Escherichia coli [21]): > 128 µg/mL; MIC (Escherichia coli [22]): 16 µg/mL; MIC (Escherichia coli [23]): 16 µg/mL; MIC (Escherichia coli [24]): 2 µg/mL; MIC (Klebsiella pneumoniae [25]): 64 µg/mL; MIC (Klebsiella pneumoniae [26]): 128 µg/mL; MIC (Klebsiella pneumoniae [27]): > 128 µg/mL; MIC (Klebsiella pneumoniae [28]): 4 µg/mL; MIC (Klebsiella pneumoniae [29]): > 128 µg/mL; MIC (Klebsiella pneumoniae [30]): > 128 µg/mL; MIC (Pseudomonas aeruginosa [31]): 0.03 µg/mL; MIC (Pseudomonas aeruginosa [32]): 2 µg/mL; MIC (Pseudomonas aeruginosa [33]): 8 µg/mL; MIC (Pseudomonas aeruginosa [34]): 1 µg/mL; MIC (Pseudomonas aeruginosa [35]): 4 µg/mL; MIC (Pseudomonas aeruginosa [36]): 0.06 µg/mL
